Measurements from PubChem BioAssay AID463079 (The Scripps Research Institute Molecular Screening Center, 2010).
Among all 330,000 compounds or so, about 2,000 (0.61%) were called active.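 Rule for the calls: active = inhibition above that plate's mean sample inhibition plus 3 SD (cut at about 26% in these data); inactive = the rest.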 Shown is part of a subset that was picked to be rich in actives.

assay: nonselective Gq signaling inhibition in CHO cells – cell-based, fluorescence, Fluo-8 calcium dye, counter-screen for OX1R antagonist project, primary screen (AID 463079); details: parental CHO-K1, ATP-induced calcium, Fluo-8 fluorescence; at 5.6 µM; stronger effect = higher value;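 note: 0% = ATP-challenged DMSO wells and 100% = DMSO wells without ATP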
Summary of the method: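 Material: parental CHO cells / Compound: single nominal dose of 5.6 µM per compound / Signal: Fluo-8 fluorescence / Replicates: singlicate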

SMILES | inhibition
CN1CCC(N(C)Cc2cccnc2)CC1 | -10.6% (inactive)
CCCCCCCCCCCCn1ccc(=N)cc1 | 40% (active)
COC(=O)N(c1ccc(OC)cc1)P1(=S)OCCC(C)O1 (stereo not given) | -5.5% (inactive)
CCN(CC)P(=O)(Oc1cccc(C)c1)N(CC)CC | -16.2% (inactive)
CN(C)S(=O)(=O)c1cc(C(=O)N2CCC(C(=O)O)(c3ccccc3)CC2)ccc1Cl | -3.89% (inactive)
Nc1ccc([N+](=O)[O-])cc1 | -2.28% (inactive)
O=C1C2(Cl)C3(Cl)C4(Cl)C(Cl)(Cl)C5(Cl)C3(Cl)C1(Cl)C5(Cl)C24Cl (stereo not given) | 48.6% (active)
O=C1NC(=O)C(CCc2ccccn2)(Cc2cccc(Cl)c2Cl)C(=O)N1c1ccc(Br)cc1 (stereo not given) | -47.9% (inactive)
O=C(CSC1c2ccccc2-c2ccccc21)N/N=C/c1ccccc1 | -10.8% (inactive)
Cc1cccc(OP(=O)(Oc2cccc(C)c2)OC(c2ccccc2)C(F)(F)F)c1 (stereo not given) | 43% (active)
ClC(Cl)(Cl)c1ccccc1 | 2.74% (inactive)
CC1=C(C(=O)Nc2ccccc2)S(=O)(=O)CCO1 | -5.31% (inactive)
CCN(CC)C(=O)c1ccc(NC(=O)c2cc(-n3cnnc3)ccc2Cl)cc1 | -4.65% (inactive)
c1ccc(CC2CCCCN2)cc1 (stereo not given) | -2.34% (inactive)
CCOC(=O)c1c(C)c(C(=O)N2CCC3(CC2)OCCO3)c(C)n1CC | -3.29% (inactive)
